Results: ChEMBL document CHEMBL4689842, “EUbOPEN Chemogenomics Library wave 1” (2021)

System: Fibroblast
Assay: Multiplex assay against human fibroblast
Format: toxicity, cell-based
In short: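 Live cells carried four stains from seeding: Hoechst33342, BioTracker Green Microtubule Cytoskeleton Dye, MitoTracker Red and Annexin V Alexa Fluor 680. They were imaged on a CQ1 microscope at 37°C and 5% CO2 after compound addition. Using CellPathfinder machine-learning gating, cells were split into Hoechst high-intensity objects or normal cells, normal cells into healthy, pyknosed or fragmented nuclei, and pyknosed cells into mitotic or apoptotic; tubulin, mitochondrial-mass and membrane-permeability phenotypes are per cents of healthy-nucleus cells.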

[1] = 12 h, 1 µM, compound concentration 1 uM, replicate 1
[2] = 12 h, 1 µM, compound concentration 1 uM, replicate 2
[3] = 12 h, 10 µM, compound concentration 10 uM, replicate 1
[4] = 12 h, 10 µM, compound concentration 10 uM, replicate 2
[5] = 24 h, 1 µM, compound concentration 1 uM, replicate 1
[6] = 24 h, 1 µM, compound concentration 1 uM, replicate 2
[7] = 24 h, 10 µM, compound concentration 10 uM, replicate 1
[8] = 24 h, 10 µM, compound concentration 10 uM, replicate 2
[9] = 48 h, 1 µM, compound concentration 1 uM, replicate 1
[10] = 48 h, 1 µM, compound concentration 1 uM, replicate 2
[11] = 48 h, 10 µM, compound concentration 10 uM, replicate 1
[12] = 48 h, 10 µM, compound concentration 10 uM, replicate 2

CNc1oc(-c2cccc3ccccc23)nc1C#N
Population Apoptotic (%) [1]: 75%
Population Fragmented Nuclei (%) [1]: 65%
Population Healthy Nuclei (%) [1]: 23%
Population Hoechst High Intensity Objects (%) [1]: 70%
Population Membrane Permeable-Phenotype (%) [1]: 25%
Population Mitochondria Different-Phenotype (%) [1]: 0%
Population Mitotic Cells (%) [1]: 25%
Population Normal (%) [1]: 29%
Population Pyknosed Nuclei (%) [1]: 10%
Population Tubulin-Different-Phenotype (%) [1]: 14%
Total Cell Count [1]: 381
Population Apoptotic (%) [2]: 0%
Population Fragmented Nuclei (%) [2]: 29%
Population Healthy Nuclei (%) [2]: 67%
Population Hoechst High Intensity Objects (%) [2]: 15%
Population Membrane Permeable-Phenotype (%) [2]: 3%
Population Mitochondria Different-Phenotype (%) [2]: 11%
Population Mitotic Cells (%) [2]: 100%
Population Normal (%) [2]: 84%
Population Pyknosed Nuclei (%) [2]: 2%
Population Tubulin-Different-Phenotype (%) [2]: 7%
Total Cell Count [2]: 100
Population Apoptotic (%) [3]: 92%
Population Fragmented Nuclei (%) [3]: 41%
Population Healthy Nuclei (%) [3]: 23%
Population Hoechst High Intensity Objects (%) [3]: 64%
Population Membrane Permeable-Phenotype (%) [3]: 0%
Population Mitochondria Different-Phenotype (%) [3]: 0%
Population Mitotic Cells (%) [3]: 7%
Population Normal (%) [3]: 35%
Population Pyknosed Nuclei (%) [3]: 35%
Population Tubulin-Different-Phenotype (%) [3]: 0%
Total Cell Count [3]: 3193
Population Apoptotic (%) [4]: 80%
Population Fragmented Nuclei (%) [4]: 55%
Population Healthy Nuclei (%) [4]: 16%
Population Hoechst High Intensity Objects (%) [4]: 46%
Population Membrane Permeable-Phenotype (%) [4]: 1%
Population Mitochondria Different-Phenotype (%) [4]: 3%
Population Mitotic Cells (%) [4]: 19%
Population Normal (%) [4]: 53%
Population Pyknosed Nuclei (%) [4]: 28%
Population Tubulin-Different-Phenotype (%) [4]: 24%
Total Cell Count [4]: 92
Population Apoptotic (%) [5]: 33%
Population Fragmented Nuclei (%) [5]: 66%
Population Healthy Nuclei (%) [5]: 27%
Population Hoechst High Intensity Objects (%) [5]: 70%
Population Membrane Permeable-Phenotype (%) [5]: 6%
Population Mitochondria Different-Phenotype (%) [5]: 0%
Population Mitotic Cells (%) [5]: 66%
Population Normal (%) [5]: 29%
Population Pyknosed Nuclei (%) [5]: 5%
Population Tubulin-Different-Phenotype (%) [5]: 3%
Total Cell Count [5]: 391
Population Apoptotic (%) [6]: 25%
Population Fragmented Nuclei (%) [6]: 28%
Population Healthy Nuclei (%) [6]: 67%
Population Hoechst High Intensity Objects (%) [6]: 6%
Population Membrane Permeable-Phenotype (%) [6]: 1%
Population Mitochondria Different-Phenotype (%) [6]: 10%
Population Mitotic Cells (%) [6]: 75%
Population Normal (%) [6]: 93%
Population Pyknosed Nuclei (%) [6]: 3%
Population Tubulin-Different-Phenotype (%) [6]: 21%
Total Cell Count [6]: 113
Population Apoptotic (%) [7]: 93%
Population Fragmented Nuclei (%) [7]: 44%
Population Healthy Nuclei (%) [7]: 24%
Population Hoechst High Intensity Objects (%) [7]: 66%
Population Membrane Permeable-Phenotype (%) [7]: 1%
Population Mitochondria Different-Phenotype (%) [7]: 0%
Population Mitotic Cells (%) [7]: 6%
Population Normal (%) [7]: 33%
Population Pyknosed Nuclei (%) [7]: 31%
Population Tubulin-Different-Phenotype (%) [7]: 0%
Total Cell Count [7]: 2998
Population Apoptotic (%) [8]: 81%
Population Fragmented Nuclei (%) [8]: 57%
Population Healthy Nuclei (%) [8]: 16%
Population Hoechst High Intensity Objects (%) [8]: 44%
Population Membrane Permeable-Phenotype (%) [8]: 3%
Population Mitochondria Different-Phenotype (%) [8]: 3%
Population Mitotic Cells (%) [8]: 18%
Population Normal (%) [8]: 55%
Population Pyknosed Nuclei (%) [8]: 25%
Population Tubulin-Different-Phenotype (%) [8]: 26%
Total Cell Count [8]: 116
Population Apoptotic (%) [9]: 40%
Population Fragmented Nuclei (%) [9]: 71%
Population Healthy Nuclei (%) [9]: 23%
Population Hoechst High Intensity Objects (%) [9]: 77%
Population Membrane Permeable-Phenotype (%) [9]: 22%
Population Mitochondria Different-Phenotype (%) [9]: 4%
Population Mitotic Cells (%) [9]: 60%
Population Normal (%) [9]: 22%
Population Pyknosed Nuclei (%) [9]: 5%
Total Cell Count [9]: 411
Population Apoptotic (%) [10]: 80%
Population Fragmented Nuclei (%) [10]: 75%
Population Healthy Nuclei (%) [10]: 19%
Population Hoechst High Intensity Objects (%) [10]: 78%
Population Membrane Permeable-Phenotype (%) [10]: 31%
Population Mitochondria Different-Phenotype (%) [10]: 0%
Population Mitotic Cells (%) [10]: 20%
Population Normal (%) [10]: 21%
Population Pyknosed Nuclei (%) [10]: 4%
Population Tubulin-Different-Phenotype (%) [10]: 4%
Total Cell Count [10]: 519
Population Apoptotic (%) [11]: 85%
Population Fragmented Nuclei (%) [11]: 47%
Population Healthy Nuclei (%) [11]: 22%
Population Hoechst High Intensity Objects (%) [11]: 65%
Population Membrane Permeable-Phenotype (%) [11]: 0%
Population Mitochondria Different-Phenotype (%) [11]: 0%
Population Mitotic Cells (%) [11]: 14%
Population Normal (%) [11]: 34%
Population Pyknosed Nuclei (%) [11]: 30%
Population Tubulin-Different-Phenotype (%) [11]: 0%
Total Cell Count [11]: 2643
Population Fragmented Nuclei (%) [12]: 46%
Population Healthy Nuclei (%) [12]: 23%
Population Hoechst High Intensity Objects (%) [12]: 69%
Population Normal (%) [12]: 30%
Population Tubulin-Different-Phenotype (%) [12]: 1%
Total Cell Count [12]: 2437
